Experimental findings from ChEMBL document CHEMBL1765069, “Decahydroquinoline amides as highly selective CB2 agonists: role of selectivity on in vivo efficacy in a rodent model of analgesia” (Bioorg Med Chem Lett, 2011) are described below.

Several values for one entry are separate records, joined by “and”; a condition that tells them apart may be missing. Identical values can stand only once. Some results are limits rather than exact numbers.

In assay [1] the target is T1, Cannabinoid receptor 1 (Homo sapiens, UniProt P21554). The assay is described as follows: Agonist activity at human CB1 receptor expressed in CHOK1 cells assessed as inhibition of forskolin-induced cAMP production treated 15 mins before forskolin challenge measured after 1 hr by HTRF assay relative to control. The conditions noted are these: CHO-K1. Type of assay: functional, cell-based. The gist of the method:
(§1)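 CHO-K1 cells (1000 per well) expressing human or rat CB1 or CB2 were preincubated with compound at room temperature for 15 min. Forskolin at EC70 was then added for a further 30 min at room temperature. cAMP was read by HTRF (d2-cAMP plus anti-cAMP-cryptate, final 1 h at room temperature). IC50 and % Emax were reported.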

The target of assay [2] is T2, Cannabinoid receptor 2 (Homo sapiens, UniProt P34972). Briefly: Agonist activity at human CB2 receptor expressed in CHOK1 cells assessed as inhibition of forskolin-induced cAMP production treated 15 mins before forskolin challenge measured after 1 hr by HTRF assay. Type of assay: functional, cell-based, CHO-K1. The gist of the method: (§2)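 CHO-K1 cells (1000 per well) expressing human or rat CB1 or CB2 were preincubated with compound for 15 min at room temperature. Forskolin was then added at its EC70 for 30 min at room temperature. cAMP was detected by HTRF (d2-cAMP plus anti-cAMP cryptate) after a final 1 h incubation at room temperature. Values are reported as IC50 with % Emax.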
T2 sequence (P34972 whole entry): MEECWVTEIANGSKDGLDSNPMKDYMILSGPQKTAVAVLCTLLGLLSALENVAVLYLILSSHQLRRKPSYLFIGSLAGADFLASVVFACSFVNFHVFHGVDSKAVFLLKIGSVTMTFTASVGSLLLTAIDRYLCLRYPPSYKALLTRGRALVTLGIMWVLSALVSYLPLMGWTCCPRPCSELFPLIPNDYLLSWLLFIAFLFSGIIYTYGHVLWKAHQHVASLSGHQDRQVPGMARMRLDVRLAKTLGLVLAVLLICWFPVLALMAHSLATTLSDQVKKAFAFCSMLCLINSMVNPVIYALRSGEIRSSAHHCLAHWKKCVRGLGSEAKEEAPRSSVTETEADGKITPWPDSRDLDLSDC

The target of assay [3] is T2, Cannabinoid receptor 2. Briefly: Agonist activity at human CB2 receptor expressed in CHOK1 cells assessed as inhibition of forskolin-induced cAMP production treated 15 mins before forskolin challenge measured after 1 hr by HTRF assay relative to control. Type of assay: functional, cell-based. Conditions: CHO-K1. The gist of the method:
as §1

For assay [4], the target named is T1, Cannabinoid receptor 1. The assay is described as follows: Agonist activity at human CB1 receptor expressed in CHOK1 cells assessed as inhibition of forskolin-induced cAMP production treated 15 mins before forskolin challenge measured after 1 hr by HTRF assay. Type of assay: functional, cell-based, CHO-K1. The essentials: as §2
The species entered for another assay is Homo sapiens. Briefly: Selectivity ratio of IC50 for human CB1 receptor to IC50 for human CB2 receptor.

T1 sequence (P21554 whole entry): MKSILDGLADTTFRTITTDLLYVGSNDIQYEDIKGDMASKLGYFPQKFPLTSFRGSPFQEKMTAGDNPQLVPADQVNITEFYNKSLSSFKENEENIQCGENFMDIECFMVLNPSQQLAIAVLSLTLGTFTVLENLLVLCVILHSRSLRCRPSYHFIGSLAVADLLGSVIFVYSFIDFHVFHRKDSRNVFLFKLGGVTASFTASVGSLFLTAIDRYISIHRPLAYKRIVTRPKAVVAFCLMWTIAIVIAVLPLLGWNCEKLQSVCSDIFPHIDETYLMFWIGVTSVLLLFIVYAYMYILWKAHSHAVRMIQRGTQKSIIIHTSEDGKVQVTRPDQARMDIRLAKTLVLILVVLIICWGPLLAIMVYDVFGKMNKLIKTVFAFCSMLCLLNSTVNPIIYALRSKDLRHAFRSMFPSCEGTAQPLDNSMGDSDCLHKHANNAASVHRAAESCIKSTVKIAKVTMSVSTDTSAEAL

On to `O=C(c1ccccc1)N1CC[C@](O)(c2ccccc2)[C@H]2CCCC[C@@H]21`, for which the figures for the Emax on Cannabinoid receptor 1 [1] and at Cannabinoid receptor 2 [3] were 14% and 99%, respectively. For the same compound, the IC50 at Cannabinoid receptor 2 [2] was 45 nM; at Cannabinoid receptor 1 [4], over 17000 nM.
On the same counts, the results for `O=C(c1ccc(Cl)cc1)N1CC[C@](O)(c2ccccc2)[C@H]2CCCC[C@@H]21` are 72%, 90%, 24 nM and 963 nM.
On the same counts, the results for `O=C(c1ccc2ccccc2n1)N1CC[C@](O)(c2ccccc2)[C@H]2CCCC[C@@H]21` are 84%, 98%, 41 nM and 2020 nM.
On the same counts, the results for `O=C(c1cccc2[nH]ccc12)N1CC[C@](O)(c2ccccc2)[C@H]2CCCC[C@@H]21` are 31%, 94%, 22 nM and over 17000 nM.
For the compound `CN1CCC(C(=O)N2CC[C@](O)(c3ccccc3)[C@H]3CCCC[C@@H]32)C1` (stereo partly specified), the Emax at Cannabinoid receptor 1 [1] and on Cannabinoid receptor 2 [3] was 34% throughout. For the same compound, the IC50 on Cannabinoid receptor 2 [2] and on Cannabinoid receptor 1 [4] was over 17000 nM throughout.
Regarding `O=C(c1ccccc1)N1CC[C@](O)(c2ccccc2)[C@H]2CCCC[C@H]21`, the maximum response (Emax) is 76% at Cannabinoid receptor 1 [1] and 100% on Cannabinoid receptor 2 [3]. Further, the results for the IC50 on Cannabinoid receptor 2 [2] and at Cannabinoid receptor 1 [4] were 4.2 nM and 4540 nM, respectively.
In the same order, the values of `O=C(c1ccc(Cl)cc1)N1CC[C@](O)(c2ccccc2)[C@H]2CCCC[C@H]21` are 79%, 90%, 0.14 nM and 312 nM.
On the same counts, the results for `O=C(c1ccc2ccccc2n1)N1CC[C@](O)(c2ccccc2)[C@H]2CCCC[C@H]21` are 98%, 98%, 0.82 nM and 188 nM.
On the same counts, the results for `O=C(c1cccc2[nH]ccc12)N1CC[C@](O)(c2ccccc2)[C@H]2CCCC[C@H]21` are 64%, 100%, 0.62 nM and over 17000 nM.
As to `O=C(c1cc(-c2ccccc2F)[nH]n1)N1CC[C@](O)(c2ccccc2)[C@H]2CCCC[C@H]21`, the Emax on Cannabinoid receptor 1 [1] worked out at 46%; at Cannabinoid receptor 2 [3] it was 99%. Moreover, the IC50 was 21 nM on Cannabinoid receptor 2 [2] and over 17000 nM at Cannabinoid receptor 1 [4].
On the same counts, the results for `CN1CCC(C(=O)N2CC[C@](O)(c3ccccc3)[C@H]3CCCC[C@H]32)C1` (stereo partly specified) are 6%, 102%, 5.9 nM and over 17000 nM.
Turning to `O=C(c1cc(-c2ccccc2F)[nH]n1)N1CC[C@](O)(c2ccccc2)[C@H]2CCCC[C@@H]21`, the Emax on Cannabinoid receptor 1 [1] was found to be 56%; at Cannabinoid receptor 2 [3], 81%.
In the same order, the values of `O=C(c1cccc2[nH]ncc12)N1CCC(O)(c2ccccc2)[C@@H]2CCCC[C@@H]21` (stereo partly specified) are 95% and 100%.
As for `O=C(c1csc(-c2ccncc2)n1)N1CCC(O)(c2ccccc2)[C@@H]2CCCC[C@@H]21` (stereo partly specified), the Emax on Cannabinoid receptor 1 [1] is 10% and 3%; at Cannabinoid receptor 2 [3], 77% and 89%.
With `O=C1CC(C(=O)N2CC[C@@](O)(c3ccccc3)[C@@H]3CCCC[C@@H]32)CN1` (mixture of isomers), the concentration for half-maximal inhibition (IC50) was 3470 nM on Cannabinoid receptor 2 [2] and over 17000 nM at Cannabinoid receptor 1 [4]. For the same compound, the Emax at Cannabinoid receptor 2 [3] stood at 89%.
With `O=C1CCC(C(=O)N2CC[C@@](O)(c3ccccc3)[C@@H]3CCCC[C@@H]32)N1` (mixture of isomers), the values for the half-inhibitory concentration (IC50) on Cannabinoid receptor 2 [2] and on Cannabinoid receptor 1 [4] were 193 nM and over 17000 nM, respectively. Besides, the Emax on Cannabinoid receptor 2 [3] is 102%.
In the case of `O=C(C1CN(CC(F)(F)F)CCO1)N1CC[C@@](O)(c2ccccc2)[C@@H]2CCCC[C@@H]21` (mixture of isomers), the Emax worked out at 96% at Cannabinoid receptor 1 [1] and 99% at Cannabinoid receptor 2 [3]. Besides, the results for the IC50 on Cannabinoid receptor 2 [2] and at Cannabinoid receptor 1 [4] were 30 nM and 4040 nM, respectively.
Turning to `O=C(c1cnc2ccccc2c1)N1CC[C@@](O)(c2ccccc2)[C@@H]2CCCC[C@@H]21` (racemic), the results for the maximal effect (Emax) at Cannabinoid receptor 1 [1] and at Cannabinoid receptor 2 [3] were 69% and 96%, respectively. The values for the IC50 on Cannabinoid receptor 2 [2] and on Cannabinoid receptor 1 [4] were 3.38 nM and 1530 nM, respectively. Also, the Ratio IC50 in the assay listed under Homo sapiens is 452.
On the same counts, the results for `O=C(c1ccc2ncccc2c1)N1CC[C@@](O)(c2ccccc2)[C@@H]2CCCC[C@@H]21` (racemic) are 95%, 87%, 0.53 nM, 261 nM and 492.
As for `O=C(c1ccc2cnccc2n1)N1CC[C@@](O)(c2ccccc2)[C@@H]2CCCC[C@@H]21` (racemic), the results for the Emax at Cannabinoid receptor 1 [1] and at Cannabinoid receptor 2 [3] were 69% and 99%, respectively. Moreover, the IC50 at Cannabinoid receptor 2 [2] amounted to 5.5 nM; at Cannabinoid receptor 1 [4] it was 3440 nM. Moreover, the Ratio IC50 in the assay listed under Homo sapiens was determined as 626.
In the case of `O=C(c1ccon1)N1CC[C@@](O)(c2ccccc2)[C@@H]2CCCC[C@@H]21` (racemic), the values for the IC50 on Cannabinoid receptor 2 [2] and at Cannabinoid receptor 1 [4] were 11 nM and over 17000 nM, respectively. Besides, on Cannabinoid receptor 2 [3], the Emax is 102%.
Consider `O=C(c1ccncc1F)N1CC[C@@](O)(c2ccccc2)[C@@H]2CCCC[C@@H]21` (racemic), for which the values for the IC50 at Cannabinoid receptor 2 [2] and at Cannabinoid receptor 1 [4] were 6.3 nM and over 17000 nM, respectively. For the same compound, on Cannabinoid receptor 2 [3], the Emax is 99%.
As for `Cn1ccnc1C(=O)N1CC[C@@](O)(c2ccccc2)[C@@H]2CCCC[C@@H]21` (racemic), the IC50 on Cannabinoid receptor 2 [2] is 124 nM; on Cannabinoid receptor 1 [4], over 17000 nM. Further, the Emax at Cannabinoid receptor 2 [3] amounted to 100%.
On the same counts, the results for `Cc1cccc(C(=O)N2CC[C@@](O)(c3ccccc3)[C@@H]3CCCC[C@@H]32)n1` (racemic) are 6.1 nM, over 17000 nM and 99%.
On the same counts, the results for `O=C(c1ccc(OCC(F)(F)F)nc1)N1CC[C@@](O)(c2ccccc2)[C@@H]2CCCC[C@@H]21` (racemic) are 16 nM, over 17000 nM and 100%.
On the same counts, the results for `O=C(c1nnc[nH]1)N1CC[C@@](O)(c2ccccc2)[C@@H]2CCCC[C@@H]21` (racemic) are 282 nM, over 17000 nM and 101%.
With `O=C(c1ccc(C2CC2)nc1)N1CC[C@@](O)(c2ccccc2)[C@@H]2CCCC[C@@H]21` (racemic), the IC50 is 12 nM at Cannabinoid receptor 2 [2] and over 17000 nM on Cannabinoid receptor 1 [4]. Further, at Cannabinoid receptor 2 [3], the Emax worked out at 96%.
Regarding `CN1CCC(C(=O)N2CC[C@@](O)(c3ccccc3)[C@@H]3CCCC[C@@H]32)CC1` (racemic), the IC50 at Cannabinoid receptor 2 [2] is 395 nM; at Cannabinoid receptor 1 [4], over 17000 nM. Besides, the Emax at Cannabinoid receptor 2 [3] was found to be 98%.
In the same order, the values of `O=C([C@@H]1C[C@@H](O)CCN1)N1CC[C@@](O)(c2ccccc2)[C@@H]2CCCC[C@@H]21` (racemic) are 2180 nM, over 17000 nM and 87%.
In the same order, the values of `O=C(c1cscn1)N1CC[C@@](O)(c2ccccc2)[C@@H]2CCCC[C@@H]21` (racemic) are 41 nM, over 17000 nM and 101%.
`O=C(c1ncccn1)N1CC[C@@](O)(c2ccccc2)[C@@H]2CCCC[C@@H]21` (racemic): the 50% inhibitory concentration (IC50) on Cannabinoid receptor 2 [2] was 29 nM; on Cannabinoid receptor 1 [4] it was over 17000 nM. Further, the Emax on Cannabinoid receptor 2 [3] is 101%.
In the same order, the values of `O=C(c1ccc(C(F)(F)F)nc1)N1CC[C@@](O)(c2ccccc2)[C@@H]2CCCC[C@@H]21` (racemic) are 12 nM, over 17000 nM and 96%.
On the same counts, the results for `O=C(c1ccncn1)N1CC[C@@](O)(c2ccccc2)[C@@H]2CCCC[C@@H]21` (racemic) are 140 nM, over 17000 nM and 103%.
As for `O=C(c1cnco1)N1CC[C@@](O)(c2ccccc2)[C@@H]2CCCC[C@@H]21` (racemic), the maximal response (Emax) on Cannabinoid receptor 1 [1] turned out to be 50%; at Cannabinoid receptor 2 [3] it was 98%. The values for the IC50 on Cannabinoid receptor 2 [2] and at Cannabinoid receptor 1 [4] were 156 nM and 3440 nM, respectively.
Regarding `O=C(c1cn(CC(F)(F)F)cn1)N1CC[C@@](O)(c2ccccc2)[C@@H]2CCCC[C@@H]21` (racemic), the IC50 at Cannabinoid receptor 2 [2] was 26 nM; at Cannabinoid receptor 1 [4], over 17000 nM. For the same compound, the Emax at Cannabinoid receptor 2 [3] is 104%.
With `O=C(c1cccc2[nH]ncc12)N1CCC(O)(c2ccccc2)[C@@H]2CCCC[C@@H]21` (single isomer, unassigned), the Emax on Cannabinoid receptor 1 [1] was 28%; on Cannabinoid receptor 2 [3], 100%.
On to `O=C(c1csc(-c2ccncc2)n1)N1CCC(O)(c2ccccc2)[C@@H]2CCCC[C@@H]21` (single isomer, unassigned; form 1), for which the Emax on Cannabinoid receptor 1 [1] is 12%; on Cannabinoid receptor 2 [3], 100%.
In the same order, the values of `O=C(c1csc(-c2ccncc2)n1)N1CCC(O)(c2ccccc2)[C@@H]2CCCC[C@@H]21` (single isomer, unassigned; form 2) are 18% and 98%.
On the same counts, the results for `O=C(c1csc(-c2ccncc2)n1)N1CCC(O)(c2ccccc2)[C@@H]2CCCC[C@@H]21` (single isomer, unassigned; form 3) are 51% and 97%.
On the same counts, the results for `O=C(c1csc(-c2ccncc2)n1)N1CCC(O)(c2ccccc2)[C@@H]2CCCC[C@@H]21` (single isomer, unassigned; form 4) are 46% and 19%.
